High-throughput results (PubChem)
Most compounds without a hit are left out; they make up all but 2.2% or so of the library.
LEDGF integ inh: blocks HIV-1 LEDGF/p75-dependent DNA integration | TR-FRET IN-LEDGF/p75 DNA integration, Eu/Cy5 | inhibition, % at 3.7 µM | actives 0.64% (n = 370,000) | AID 743269;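 active means inhibition above the screen-wide mean plus 3 SD, cut at about 13% in these data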;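 further: signal is the Cy5 over europium emission ratio at 671 and 618 nm; 0% = plate median of compound wells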
SIAE primary: blocks human sialic acid acetylesterase; Q9HAT2; AID 1053197; inhibition, % at 9.66 µM; SIAE FP-Rh probe binding, fluorescence polarization; actives 0.69% (n = 370,000);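 active means inhibition above a cutoff: mean of compounds within the control limits plus 3 SD of those, cut at about 17% in these data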;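 further: 0% = plate median of compound wells and 100% = probe without SIAE protein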
Target sequence (Q9HAT2 whole entry, looked up): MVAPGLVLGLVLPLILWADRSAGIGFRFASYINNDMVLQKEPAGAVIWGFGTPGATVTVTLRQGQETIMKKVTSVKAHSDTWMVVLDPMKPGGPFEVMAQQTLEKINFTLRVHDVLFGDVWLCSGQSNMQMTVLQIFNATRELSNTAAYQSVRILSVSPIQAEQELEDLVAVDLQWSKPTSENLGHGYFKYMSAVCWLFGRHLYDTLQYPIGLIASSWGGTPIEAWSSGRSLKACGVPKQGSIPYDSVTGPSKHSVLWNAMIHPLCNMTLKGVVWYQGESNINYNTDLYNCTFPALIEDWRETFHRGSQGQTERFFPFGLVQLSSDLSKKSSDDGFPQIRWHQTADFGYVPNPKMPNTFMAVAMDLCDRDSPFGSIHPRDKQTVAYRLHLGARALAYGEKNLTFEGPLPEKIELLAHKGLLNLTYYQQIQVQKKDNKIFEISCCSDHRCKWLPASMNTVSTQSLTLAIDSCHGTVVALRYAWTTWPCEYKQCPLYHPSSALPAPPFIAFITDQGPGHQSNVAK
TCR CD3 inh: blocks the human TCR-CD3 interaction. TAMRA-labeled TCR probe fluorescence, biochemical. inhibition, % at 9.4 µM. actives 0.37% (n = 360,000). AID 651800; in the data active means inhibition above about 19%;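 further: recombinant mutant TCR 2C K166C tagged with TAMRA read by polarization; 0% = receptor in buffer alone and 100% = receptor with positive control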
TDP2 inh: TDP2 (human) inhibition, absorbance primary screen; actives 0.34% (n = 370,000); inhibition, % at 12.8 µM; recombinant TDP2, T5PNP hydrolysis, p-nitrophenol absorbance 415 nm; AID 720702; O95551;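 active means inhibition above the mean of all tested compounds plus 3 SD, set per campaign, cut at about 25% in these data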;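 further: 0% = DMSO with enzyme and 100% = buffer with substrate but no TDP2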
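Test system: Human TDP2 enzyme | Reagent: 5 mM T5PNP | Compound dosing: 12.8 µM single point, 1% DMSO | Incubation: Enzyme reaction with compound for 2 h at 37 °C | Technique: p-Nitrophenol epi absorbance | Read-out: % inhibition relative to enzyme-containing and enzyme-free wells | Benchmarks: High control without enzyme, low control DMSO plus TDP2 | Replicates: Singlicate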
HTRA1 inhibitor: inhibitors of human serine peptidase HTRA1; Q92743; recombinant HTRA1, FP-rhodamine activity-based probe, fluorescence polarization; inhibition, % at 5.96 µM; actives 0.5% (n = 340,000); in the data active means inhibition above about 36%;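 further: 0% = enzyme with DMSO and 100% = wells lacking enzyme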
mABHD4 FP: ABHD4 (mouse) inhibition, primary FP screen | AID 720543 | purified mABHD4, FP-Rh probe fluorescence polarization | Q8VD66 | actives 0.54% (n = 370,000) | inhibition, % at 8.92 µM;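 active means inhibition exceeding the mean over every tested compound plus 3 SD, cut at about 30% in these data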;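 further: 0% = plate median of compound wells and 100% = S159A mutant with DMSO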
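Assay system: mABHD4 protein; medium: HEPES pH 7.0, NaCl, Pluronic buffer; dosing: 8.92 µM, single dose; schedule: 45 min + 60 min at 25 °C; signal: FP readout, ex 525 nm / em 598 nm; read-out: normalized percent inhibition of probe labeling; repeats: single replicate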
TDP2 confirm: confirmation of human TDP2 inhibitors. recombinant human TDP2, absorbance read-out. actives 22% (n = 1,100). shares compounds with TDP2 inh. inhibition, % at 12.8 µM. AID 743263; in the data active means inhibition above about 25%;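 further: 0% = vehicle with enzyme and 100% = no enzyme buffer only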
IN multimer act: HIV-1 integrase multimerization activation, counter-screen | TR-FRET HIV-1 integrase multimerization, biochemical | shares compounds with LEDGF integ inh | actives 17% (n = 2,000) | activation, % at 7.7 µM; in the data active means activation above about 8.9%
TR-FRET interf: TR-FRET optical interference, LEDGF/p75 integration counter-screen; 2,000 tested, under 10 active; shares compounds with LEDGF integ inh; TR-FRET optical interference counterscreen, HIV-1 IN multimerization; inhibition, % at 7.7 µM;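 active means inhibition above the mean over all tested compounds plus 3 SD, which no compound reached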;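 further: 0% = integrase with antibodies and DMSO and 100% = antibodies without integrase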
LEDGF integ conf: confirmation of HIV-1 LEDGF/p75-dependent integration inhibitors; shares compounds with LEDGF integ inh; actives 36% (n = 2,000); TR-FRET LEDGF/p75-dependent HIV-1 integration, biochemical; inhibition, % at 3.7 µM; in the data active means inhibition above about 14%
* = called active by the depositor; . = no result given.

SMILES | LEDGF integ inh | SIAE primary | TCR CD3 inh | TDP2 inh | HTRA1 inhibitor | mABHD4 FP | TDP2 confirm | IN multimer act | TR-FRET interf | LEDGF integ conf
C/C=C/C=C/C(=O)N1C[C@H](C)N(C)C[C@H]1C | -1 | 0 | . | -8 | . | -7 | . | . | . | .
COc1ccc(C2CC(=O)Nc3cc(OC)c(OC)cc32)cc1Br (configuration not stated) | -1 | -4 | -1 | 5 | -2 | 2 | . | . | . | .
C=CCn1c(COc2ccccc2)nnc1SCC(=O)c1ccc(-c2ccccc2)cc1 | -2 | -3 | . | -2 | . | 0 | . | . | . | .
CC(C)(C)c1ccc(-c2nnc3n2N=C(c2ccc4ccccc4c2)CS3)cc1 | 2 | -8 | . | -1 | . | -11 | . | . | . | .
COc1ccc2cc(-c3cccc4[nH]cc(C)c34)ccc2c1 | -1 | 5 | . | 3 | . | -7 | . | . | . | .
CCN(CC)C(=O)CNc1nnnn1-c1ccccc1 | 2 | -9 | . | -7 | . | 3 | . | . | . | .
COc1ccc(N2C(=O)[C@@H]3[C@H](C2=O)[C@H]2c4ccccc4C=CN2[C@@H]3C(=O)Nc2ccccc2)cc1 | 2 | -1 | 0 | 10 | -23 | -18 | . | . | . | .
CC(=O)N(C1=C(N2CCOCC2)C(=O)c2ccccc2C1=O)c1ccc(C(=O)O)cc1 | 17* | 1 | 2 | 40* | 13 | -2 | 24 | 2 | -8 | 17*
Nn1cnnc1N/N=C\c1ccc(-c2ccccc2[N+](=O)[O-])o1 | 38* | 3 | 13 | 66* | 5 | 5 | 39* | 2 | -9 | 1
Cc1nnc(N/N=C/c2ccccc2C(F)(F)F)n1N | 45* | 1 | -8 | 52* | 4 | -2 | 10 | 0 | 1 | 3
O=C(N/N=C/c1ccc(O)cc1O)C(=O)N/N=C/c1ccc(O)cc1O | 15* | 5 | 18 | 26* | 36 | 21 | 7 | 13* | -64 | 26*
CC1(C)CC(=O)C=C(c2ccccc2-c2cccc(C(N)=O)c2)C1=O | -2 | -1 | -2 | 2 | . | -2 | . | . | . | .
CCOc1ccc(NC(=S)Nc2ccc3nsnc3c2)cc1 | 40* | 3 | 8 | 72* | 31 | -2 | 74* | 8 | -30 | 74*
O=C(Nc1c(-c2ccccc2)[nH][nH]c1=O)c1cccc(C(F)(F)F)c1 | 4 | 0 | -8 | 26* | . | 1 | 14 | . | . | .
COc1ccc(/C=C/C(=O)c2ccc(OC)cc2OC)c(OC)c1 | 3 | -3 | -2 | 0 | -26 | 0 | . | . | . | .
COc1cccc2cc(C(=O)N3CCN(C(=O)c4ccco4)CC3)c(=O)oc12 | -2 | 1 | -1 | -8 | -3 | -1 | . | . | . | .
CC(C)(C)c1ccc(-c2nnc(SCC(=O)Nc3ccc(S(=O)(=O)Nc4nccs4)cc3)n2Cc2ccco2)cc1 | 1 | -29 | . | -5 | . | -52 | . | . | . | .
CCc1ccc(NC(=O)COC(=O)CC2CCCC2)cc1 | -2 | 4 | -4 | 3 | -5 | 6 | . | . | . | .
O=C(/C=C/c1ccco1)Nc1ccc(S(=O)(=O)N2CCOCC2)cc1 | 0 | -2 | 6 | -2 | -3 | 4 | . | . | . | .
CCOc1ccc(Nc2ccc([N+](=O)[O-])c3nonc23)cc1 | -4 | 5 | -1 | 4 | 22 | 19 | . | . | . | .
CCOC(=O)c1ccc(N/C=C\C(=O)c2cccc(OC)c2)cc1 | -1 | 11 | 8 | 0 | -5 | 4 | . | . | . | .
COC(=O)[C@]12C[C@H](CC(=O)NCc3ccccc3)C(=O)N(Cc3ccco3)C1=C[C@H](C(C)C)O[C@@H]2C1CC1 | -4 | -2 | . | 2 | . | -5 | . | . | . | .
COC1=C(Nc2ccc(OC)cc2)C(=O)c2ccccc2C1=O | 18* | 3 | -7 | 60* | 18 | 4 | 4 | 7 | -25 | -2
CCc1nc2ccc(C(=O)NCCNC(C)=O)cn2c1N(CCC(C)C)CCN(C)C | 2 | 5 | -4 | 9 | . | -8 | . | . | . | .
CCc1nnc(N/N=C/c2cccs2)n1N | 44* | 4 | 6 | 69* | 1 | 2 | 3 | 5 | -23 | 0
SMILES | LEDGF integ inh | SIAE primary | TCR CD3 inh | TDP2 inh | HTRA1 inhibitor | mABHD4 FP | TDP2 confirm | IN multimer act | TR-FRET interf | LEDGF integ conf
COC(=O)[C@]12C[C@H](CC(=O)NCc3ccc(OC)c(OC)c3)C(=O)N(CCc3ccc(OC)c(OC)c3)C1=C[C@H](C(C)C)O[C@@H]2C1CC1 | -2 | -5 | . | 3 | . | 3 | . | . | . | .
Fc1ccc(CN2CCN(c3ncc(Cc4ccccc4)cn3)CC2)c(Cl)c1 | -2 | 0 | 8 | -5 | . | -2 | . | . | . | .
Cc1cccc(C)c1NC(=O)CCCN1CC(C)OC(C)C1 (configuration not stated) | -5 | -1 | 0 | -7 | -4 | 1 | . | . | . | .
Cc1cc(=O)n(-c2ccc(O)cc2)[nH]1 | 19* | 6 | 1 | 56* | 7 | 6 | 15 | 1 | -7 | -5
O=C(NC1C(=O)NNC1c1ccc(Cl)cc1)c1ccc(F)cc1 (configuration not stated) | 0 | 7 | -5 | 12 | -5 | -4 | . | . | . | .
O=C(Nc1c(-c2ccc(F)c(F)c2)nc2ncccn12)C1CC1 | -2 | -2 | . | 5 | . | 4 | . | . | . | .
CC1=NN(c2ccc(C)c(C)c2)C(=O)C1C(c1cccc(O)c1)C1C(=O)N(c2ccc(C)c(C)c2)N=C1C (configuration not stated) | 42* | 15 | -2 | 80* | 7 | 15 | 19 | -1 | 4 | 0
COc1ccc(OC)c(C2C(C#N)=C(N)Oc3c2c(C)nn3-c2cccc(Cl)c2)c1 (configuration not stated) | 17* | 10 | -11 | 82* | 11 | 22 | 8 | 0 | 0 | -6
Nc1c2c(=O)[nH]c(O)cc2nn1-c1ccccc1 | 16* | 11 | 1 | 89* | 1 | 4 | 77* | 2 | -7 | 1
CCCCCn1c(NC(=O)c2ccco2)c(S(=O)(=O)c2ccc(C)cc2)c2nc3ccccc3nc21 | 17* | -10 | 2 | 69* | -34 | -6 | 1 | 17* | -61 | 21*
CNC(=O)c1c(NC(=O)c2ccc(S(=O)(=O)N3CCCC3)cc2)sc2c1CCN(C(C)C)C2 | 1 | 5 | 0 | -2 | . | -3 | . | . | . | .
